# Measured values as given in ChEMBL document CHEMBL1134648 (J Med Chem, 2001).
# pKi: −log10 of the molar value.
# How the values were obtained:
# Coagulation factor X [1] = target: T1, Coagulation factor X (Oryctolagus cuniculus, UniProt O19045); test: In vitro activity against rabbit FXa.
# T1 sequence (O19045 whole entry): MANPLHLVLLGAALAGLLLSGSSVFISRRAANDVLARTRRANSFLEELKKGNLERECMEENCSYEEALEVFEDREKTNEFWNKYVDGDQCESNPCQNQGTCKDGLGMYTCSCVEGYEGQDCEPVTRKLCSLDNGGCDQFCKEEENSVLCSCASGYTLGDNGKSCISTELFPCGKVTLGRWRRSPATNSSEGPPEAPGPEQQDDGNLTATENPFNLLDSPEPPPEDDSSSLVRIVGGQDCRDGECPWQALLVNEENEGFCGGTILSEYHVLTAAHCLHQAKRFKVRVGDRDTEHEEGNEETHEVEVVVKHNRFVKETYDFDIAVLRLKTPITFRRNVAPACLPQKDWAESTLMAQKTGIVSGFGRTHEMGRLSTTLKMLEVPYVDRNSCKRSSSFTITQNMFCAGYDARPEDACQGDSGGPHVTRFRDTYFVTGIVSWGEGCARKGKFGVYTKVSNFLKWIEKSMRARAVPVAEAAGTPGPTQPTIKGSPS
# Coagulation factor X [2] = target: Coagulation factor X (Homo sapiens, UniProt P00742); test: Binding affinity against human coagulation factor X
# Prothrombin = Prothrombin (Homo sapiens, UniProt P00734); test: In vitro activity against human thrombin.
# Homo sapiens [3] = organism: Homo sapiens; test: In vitro human activated partial thromboplastin time of the compound.; type: functional
# Trypsin = Trypsin (Homo sapiens, UniProt P07477+P07478+P35030); test: In vitro activity against human trypsin.; type: protein assay
# Oryctolagus cuniculus [4] = organism: Oryctolagus cuniculus; test: (§1) Antithrombotic efficacy in a rabbit arteriovenous shunt thrombosis model.; type: functional
# Homo sapiens [5] = organism: Homo sapiens; test: In vitro Activated partial thromboplastin time of the compound.; type: functional
# Oryctolagus cuniculus [6] = organism: Oryctolagus cuniculus; test: as §1; type: functional; remark: listed apart in the source
# Method in brief: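 Test agents were given to rabbits by intravenous continuous infusion in an arterio-venous shunt thrombosis model.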
# Plasma kallikrein = Plasma kallikrein (Homo sapiens, UniProt P03952); test: In vitro activity against human Plasma kallikrein.; type: cell-free
# [7] = target: Urokinase-type plasminogen activator (Homo sapiens, UniProt P00749); test: In vitro activity against human urokinase
# Coagulation factor IX = Coagulation factor IX (Homo sapiens, UniProt P00740); test: In vitro activity against human factor IXa
# [8] = target: Vitamin K-dependent protein C (Homo sapiens, UniProt P04070); test: In vitro activity against human Activated protein C
# [9] = target: Tissue-type plasminogen activator (Homo sapiens, UniProt P00750); test: In vitro activity against human tissue plasminogen activator
# Plasminogen = Plasminogen (Homo sapiens, UniProt P00747); test: In vitro activity against human plasmin
# Coagulation factor X [10] = target: T1, Coagulation factor X; test: In vitro activity against rabbit factor Xa
# Coagulation factor X (Homo sapiens, UniProt P00742), sequence (P00742 41-179 limits assumed): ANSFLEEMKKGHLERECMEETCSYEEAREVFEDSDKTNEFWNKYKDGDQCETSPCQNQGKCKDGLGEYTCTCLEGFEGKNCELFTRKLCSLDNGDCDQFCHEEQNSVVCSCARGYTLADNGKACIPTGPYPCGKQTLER
# Coagulation factor X (Homo sapiens, UniProt P00742), sequence (P00742 235-488 limits assumed): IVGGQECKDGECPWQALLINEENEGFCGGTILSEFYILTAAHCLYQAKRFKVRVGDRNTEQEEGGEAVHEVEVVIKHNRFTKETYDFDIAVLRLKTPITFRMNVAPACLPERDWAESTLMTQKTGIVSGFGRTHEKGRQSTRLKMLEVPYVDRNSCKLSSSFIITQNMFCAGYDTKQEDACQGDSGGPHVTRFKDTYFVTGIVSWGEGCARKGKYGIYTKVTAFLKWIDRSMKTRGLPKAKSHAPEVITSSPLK
# Coagulation factor IX, sequence (P00740 47-191 limits assumed): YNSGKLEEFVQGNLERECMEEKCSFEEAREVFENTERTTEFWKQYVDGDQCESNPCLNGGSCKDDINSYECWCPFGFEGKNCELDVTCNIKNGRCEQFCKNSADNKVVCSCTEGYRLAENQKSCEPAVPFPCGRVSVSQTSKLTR
# Coagulation factor IX, sequence (P00740 227-461 limits assumed): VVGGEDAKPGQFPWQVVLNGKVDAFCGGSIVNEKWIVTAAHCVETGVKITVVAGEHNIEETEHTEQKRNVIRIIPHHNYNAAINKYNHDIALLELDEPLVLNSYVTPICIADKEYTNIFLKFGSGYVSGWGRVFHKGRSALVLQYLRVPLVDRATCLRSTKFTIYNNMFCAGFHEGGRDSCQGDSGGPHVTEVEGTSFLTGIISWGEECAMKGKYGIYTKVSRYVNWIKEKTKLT
# Plasminogen, sequence (P00747 97-580 limits assumed): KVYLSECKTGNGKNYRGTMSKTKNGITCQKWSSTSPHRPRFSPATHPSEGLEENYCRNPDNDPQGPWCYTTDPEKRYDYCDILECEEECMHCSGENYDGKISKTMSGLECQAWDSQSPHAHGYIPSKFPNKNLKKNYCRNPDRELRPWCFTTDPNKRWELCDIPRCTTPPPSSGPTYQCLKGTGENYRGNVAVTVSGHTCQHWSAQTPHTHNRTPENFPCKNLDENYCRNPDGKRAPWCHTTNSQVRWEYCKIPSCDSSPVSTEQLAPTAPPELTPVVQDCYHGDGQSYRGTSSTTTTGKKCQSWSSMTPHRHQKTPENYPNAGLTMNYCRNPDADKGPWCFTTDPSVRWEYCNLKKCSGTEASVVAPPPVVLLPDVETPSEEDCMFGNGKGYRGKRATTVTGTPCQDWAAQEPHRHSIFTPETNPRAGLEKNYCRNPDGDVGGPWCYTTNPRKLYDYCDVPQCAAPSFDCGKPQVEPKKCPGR
# Plasminogen, sequence (P00747 581-810 limits assumed): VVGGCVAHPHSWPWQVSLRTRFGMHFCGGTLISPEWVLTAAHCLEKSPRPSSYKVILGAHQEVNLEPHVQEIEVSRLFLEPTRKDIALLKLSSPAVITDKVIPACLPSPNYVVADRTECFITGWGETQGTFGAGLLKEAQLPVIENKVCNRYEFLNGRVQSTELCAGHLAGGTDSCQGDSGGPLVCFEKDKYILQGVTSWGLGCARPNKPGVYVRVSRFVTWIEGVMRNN
# Vitamin K-dependent protein C, sequence (P04070 43-197 limits assumed): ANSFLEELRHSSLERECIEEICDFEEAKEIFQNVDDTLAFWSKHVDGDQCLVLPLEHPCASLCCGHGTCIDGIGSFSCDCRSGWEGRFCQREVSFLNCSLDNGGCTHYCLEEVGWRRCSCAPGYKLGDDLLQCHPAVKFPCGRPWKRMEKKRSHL
# Vitamin K-dependent protein C, sequence (P04070 212-461 limits assumed): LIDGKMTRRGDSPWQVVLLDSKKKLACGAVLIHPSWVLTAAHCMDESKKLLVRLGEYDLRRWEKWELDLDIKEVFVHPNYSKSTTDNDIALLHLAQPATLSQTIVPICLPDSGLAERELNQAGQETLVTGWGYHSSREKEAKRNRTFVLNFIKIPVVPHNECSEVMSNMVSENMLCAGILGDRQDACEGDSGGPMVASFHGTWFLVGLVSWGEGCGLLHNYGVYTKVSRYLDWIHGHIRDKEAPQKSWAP
# Plasma kallikrein, sequence (P03952 20-390 limits assumed): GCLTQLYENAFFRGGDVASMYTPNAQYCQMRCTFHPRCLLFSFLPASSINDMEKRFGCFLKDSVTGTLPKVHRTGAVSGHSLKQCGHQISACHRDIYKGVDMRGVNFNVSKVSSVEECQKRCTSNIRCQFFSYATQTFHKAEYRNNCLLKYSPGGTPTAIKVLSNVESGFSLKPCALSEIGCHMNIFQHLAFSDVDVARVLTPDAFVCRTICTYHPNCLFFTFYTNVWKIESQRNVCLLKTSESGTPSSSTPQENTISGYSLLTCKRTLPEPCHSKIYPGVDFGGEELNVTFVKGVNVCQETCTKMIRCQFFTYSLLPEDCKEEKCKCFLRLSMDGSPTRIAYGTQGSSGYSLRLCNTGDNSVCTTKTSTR
# Plasma kallikrein, sequence (P03952 391-638 limits assumed): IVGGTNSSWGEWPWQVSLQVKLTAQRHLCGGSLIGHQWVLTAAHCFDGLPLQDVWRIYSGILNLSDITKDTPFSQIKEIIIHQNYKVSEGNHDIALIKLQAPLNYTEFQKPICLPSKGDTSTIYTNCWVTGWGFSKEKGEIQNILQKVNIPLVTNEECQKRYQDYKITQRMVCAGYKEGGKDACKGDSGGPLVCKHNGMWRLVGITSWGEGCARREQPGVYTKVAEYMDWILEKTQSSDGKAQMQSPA
# Tissue-type plasminogen activator, sequence (P00750 whole entry): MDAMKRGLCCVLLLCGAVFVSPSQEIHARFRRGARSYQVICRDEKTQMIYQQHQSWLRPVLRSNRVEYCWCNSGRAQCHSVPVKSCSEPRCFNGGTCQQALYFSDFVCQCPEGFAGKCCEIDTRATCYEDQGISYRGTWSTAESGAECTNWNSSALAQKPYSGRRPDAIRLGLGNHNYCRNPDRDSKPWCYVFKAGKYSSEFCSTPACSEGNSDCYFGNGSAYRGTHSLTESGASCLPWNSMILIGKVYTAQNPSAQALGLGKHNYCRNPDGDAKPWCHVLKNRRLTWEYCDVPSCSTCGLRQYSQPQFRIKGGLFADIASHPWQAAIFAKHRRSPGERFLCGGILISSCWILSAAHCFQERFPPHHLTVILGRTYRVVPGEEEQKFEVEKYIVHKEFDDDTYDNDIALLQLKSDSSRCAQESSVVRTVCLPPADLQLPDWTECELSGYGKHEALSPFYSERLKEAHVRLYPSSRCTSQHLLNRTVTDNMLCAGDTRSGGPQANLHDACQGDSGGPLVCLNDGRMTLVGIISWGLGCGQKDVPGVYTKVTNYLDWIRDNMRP
smiles,measurement,setting,value
Cc1cc(C(=O)Nc2ccc(-c3ccccc3S(N)(=O)=O)cc2)n(-c2cccc(CN)c2)n1,pKi,Coagulation factor X [1],8.39
same,pKi,Coagulation factor X [2],8.57
same,pKi,Prothrombin,4.68
same,APTT,Homo sapiens [3],2.3 µM
N=C(N)c1cccc(-n2cccc2C(=O)Nc2ccc(-c3ccccc3S(N)(=O)=O)cc2)c1,pKi,Coagulation factor X [2],9.10
same,pKi,Prothrombin,6.05
Cc1cc(C(=O)Nc2ccc(-c3ccccc3F)cc2)n(-c2cccc(C(=N)N)c2)n1,pKi,Coagulation factor X [2],9.34
same,pKi,Prothrombin,6.35
same,Ki,Trypsin,100 nM
N=C(N)c1cccc(-n2nc(C(F)(F)F)cc2C(=O)Nc2ccc(-c3ccccc3S(N)(=O)=O)cc2F)c1,pKi,Coagulation factor X [2],> 11.30
same,pKi,Prothrombin,6.92
same,Ki,Trypsin,4 nM
Cc1cc(C(=O)Nc2ccc(-c3ccccc3S(N)(=O)=O)cc2)n(-c2cccc(C(=N)N)c2)n1.O=C(O)C(F)(F)F,ID50,Oryctolagus cuniculus [4],0.02 µM/h/kg
same,pKi,Coagulation factor X [1],10.52
same,APTT,Homo sapiens [5],0.44 µM
Cc1cc(C(=O)Nc2ccc(-c3ccccc3S(N)(=O)=O)cc2Br)n(-c2cccc(C(=N)N)c2)n1,pKi,Coagulation factor X [2],11.00
same,pKi,Prothrombin,6.70
same,Ki,Trypsin,17 nM
N=C(N)c1cccc(-c2nocc2C(=O)Nc2ccc(-c3ccccc3S(N)(=O)=O)cc2)c1,pKi,Prothrombin,5.55
CS(=O)(=O)c1ccccc1-c1ccc(NC(=O)c2cc(C(F)(F)F)nn2-c2cccc(CN)c2)cc1,ID50,Oryctolagus cuniculus [6],2.2 µM/h/kg
same,pKi,Coagulation factor X [2],9.42
same,pKi,Prothrombin,5.24
same,APTT,Homo sapiens [3],2.2 µM
same,Ki,Trypsin,100 nM
CS(=O)(=O)c1ccccc1-c1ccc(NC(=O)c2cc(C(F)(F)F)nn2-c2cccc(C(=N)N)c2)cc1,pKi,Coagulation factor X [2],11.10
same,pKi,Prothrombin,7.15
same,Ki,Trypsin,4.3 nM
Cc1cc(C(=O)Nc2ccc(-c3ccccc3S(N)(=O)=O)cn2)n(-c2cccc(C(=N)N)c2)n1,ID50,Oryctolagus cuniculus [6],0.07 µM/h/kg
same,pKi,Coagulation factor X [2],11.15
same,pKi,Prothrombin,5.85
same,Ki,Trypsin,59 nM
NCc1cccc(-n2nc(C(F)(F)F)cc2C(=O)Nc2ccc(-c3ccccc3S(N)(=O)=O)cc2)c1,pKi,Coagulation factor X [1],8.68
same,ID50,Oryctolagus cuniculus [6],1 µM/h/kg
same,pKi,Coagulation factor X [2],9.04
same,pKi,Prothrombin,4.85
same,APTT,Homo sapiens [3],6.4 µM
same,Ki,Trypsin,120 nM
Cc1cc(C(=O)Nc2ccc(-c3ccccc3C(F)(F)F)cc2)n(-c2cccc(C(=N)N)c2)n1,ID50,Oryctolagus cuniculus [6],0.24 µM/h/kg
same,pKi,Coagulation factor X [2],10.40
same,pKi,Prothrombin,6.52
same,Ki,Trypsin,49 nM
Cc1cc(C(=O)Nc2ccc(-c3ccccc3S(N)(=O)=O)cc2F)n(-c2cccc(CN)c2)n1,pKi,Coagulation factor X [1],8.66
same,pKi,Coagulation factor X [2],8.80
same,pKi,Prothrombin,4.92
same,APTT,Homo sapiens [3],0.92 µM
same,Ki,Trypsin,120 nM
NCc1cccc(-n2nc(C(F)(F)F)cc2C(=O)Nc2ccc(-c3ccccc3S(N)(=O)=O)cc2F)c1,pKi,Coagulation factor X [1],9.00
same,ID50,Oryctolagus cuniculus [6],0.6 µM/h/kg
same,pKi,Coagulation factor X [2],9.44
same,pKi,Prothrombin,5.70
same,APTT,Homo sapiens [3],0.91 µM
same,Ki,Trypsin,53 nM
Cc1cc(C(=O)Nc2ccc(-c3ccccc3S(C)(=O)=O)cc2)n(-c2cccc(CN)c2)n1,pKi,Coagulation factor X [2],9.05
same,pKi,Prothrombin,4.68
same,APTT,Homo sapiens [3],1.3 µM
same,Ki,Trypsin,220 nM
N=C(N)c1cccc(-n2nc(C(F)(F)F)cc2C(=O)Nc2ccc(-c3ccccc3S(N)(=O)=O)cn2)c1,pKi,Coagulation factor X [2],11.05
same,pKi,Prothrombin,6.40
same,Ki,Trypsin,59 nM
N=C(N)c1cccc(-n2nc(C(F)(F)F)cc2C(=O)Nc2ncc(-c3ccccc3S(N)(=O)=O)cn2)c1,Ki,Trypsin,20 nM
Cc1cc(C(=O)Nc2ccc(-c3ccccc3S(N)(=O)=O)cc2F)n(-c2cccc(C(=N)N)c2)n1,pKi,Coagulation factor X [2],11.30
same,pKi,Prothrombin,6.68
same,Ki,Trypsin,4.6 nM
N=C(N)c1cccc(-n2nc(C(F)(F)F)cc2C(=O)Nc2ccc(-c3ccccc3S(N)(=O)=O)cc2)c1,pKi,Coagulation factor X [2],10.82
same,pKi,Prothrombin,7.40
same,Ki,Trypsin,3.9 nM
CCCCc1cc(C(=O)Nc2ccc(-c3ccccc3S(N)(=O)=O)cc2)n(-c2cccc(C(=N)N)c2)n1.O=C(O)C(F)(F)F,pKi,Coagulation factor X [2],10.22
same,pKi,Prothrombin,6.52
same,Ki,Trypsin,11 nM
N=C(N)c1cccc(-n2nccc2C(=O)Nc2ccc(-c3ccccc3S(N)(=O)=O)cc2)c1,pKi,Coagulation factor X [2],9.80
same,pKi,Prothrombin,6.05
Cc1cc(C(=O)N(C)c2ccc(-c3ccccc3S(N)(=O)=O)cc2)n(-c2cccc(C(=N)N)c2)n1.O=C(O)C(F)(F)F,pKi,Coagulation factor X [2],7.96
same,pKi,Prothrombin,< 5.70
same,Ki,Trypsin,> 1600 nM
CS(=O)(=O)c1ccccc1-c1ccc(NC(=O)c2cc(C(F)(F)F)nn2-c2cccc(C(=N)N)c2)c(F)c1,pKi,Coagulation factor X [2],> 11.30
same,pKi,Prothrombin,7.30
same,Ki,Trypsin,3.4 nM
Cc1cc(C(=O)Nc2ccc(-c3ccccc3S(N)(=O)=O)cc2Cl)n(-c2cccc(C(=N)N)c2)n1,pKi,Coagulation factor X [2],11.05
same,pKi,Prothrombin,6.52
same,Ki,Trypsin,15 nM
Cc1cc(C(=O)Nc2ncc(-c3ccccc3S(N)(=O)=O)cn2)n(-c2cccc(C(=N)N)c2)n1,ID50,Oryctolagus cuniculus [6],0.03 µM/h/kg
same,pKi,Coagulation factor X [2],10.39
same,pKi,Prothrombin,5.13
same,Ki,Trypsin,150 nM
Cc1cc(C(=O)Nc2ccc(-c3ccccc3S(C)(=O)=O)cc2F)n(-c2cccc(CN)c2)n1,pKi,Coagulation factor X [1],8.92
same,ID50,Oryctolagus cuniculus [6],0.9 µM/h/kg
same,pKi,Coagulation factor X [2],6.32
same,pKi,Prothrombin,4.85
same,APTT,Homo sapiens [3],1.1 µM
same,Ki,Trypsin,130 nM
Cc1cc(C(=O)Nc2ccc(-c3ccccc3S(C)(=O)=O)cc2F)n(-c2cccc(C(=N)N)c2)n1,pKi,Coagulation factor X [2],10.70
same,pKi,Prothrombin,6.64
Cc1cc(C(=O)Nc2ccc(-c3ccccc3S(C)(=O)=O)cc2)n(-c2cccc(C(=N)N)c2)n1,pKi,Coagulation factor X [2],11.10
same,pKi,Prothrombin,6.74
same,Ki,Trypsin,13 nM
Cc1cc(C(=O)Nc2ccc(-c3ccccc3)cc2)n(-c2cccc(C(=N)N)c2)n1,pKi,Coagulation factor X [2],8.89
same,pKi,Prothrombin,6.22
same,Ki,Trypsin,87 nM
CS(=O)(=O)c1ccccc1-c1ccc(NC(=O)c2cc(C(F)(F)F)nn2-c2cccc(CN)c2)c(F)c1.Cl,pKi,Plasma kallikrein,7.21
same,pKi,[7],< 4.72
same,pKi,Coagulation factor IX,5.66
same,pKi,[8],5.74
same,ID50,Oryctolagus cuniculus [6],1.1 µM/h/kg
same,pKi,[9],< 4.35
same,pKi,Plasminogen,< 4.46
same,pKi,Coagulation factor X [10],9.52
